The target in experiment [1] is KiSS-1 receptor (Homo sapiens, UniProt Q969F8). As to the kind of experiment: Agonist activity at human KISS1R expressed in CHO/dhfr cells assessed as increase in intracellular Ca2+ levels measured for 180 secs by Fluo 3-AM dye based FLIPR assay. Format: functional, cell-based. Put shortly: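 CHO cells expressing human KISS1R; FLIPR recording of ligand-induced [Ca2+]i rise over time. Maximum response taken and expressed as percent of the response to a maximal concentration of metastin(45-54). EC50 = concentration giving half-maximal mobilization, from nonlinear regression of smoothed data. Reported as ratio to the metastin(45-54) EC50.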
Chain of KiSS-1 receptor (Homo sapiens, UniProt Q969F8) (Q969F8 whole entry): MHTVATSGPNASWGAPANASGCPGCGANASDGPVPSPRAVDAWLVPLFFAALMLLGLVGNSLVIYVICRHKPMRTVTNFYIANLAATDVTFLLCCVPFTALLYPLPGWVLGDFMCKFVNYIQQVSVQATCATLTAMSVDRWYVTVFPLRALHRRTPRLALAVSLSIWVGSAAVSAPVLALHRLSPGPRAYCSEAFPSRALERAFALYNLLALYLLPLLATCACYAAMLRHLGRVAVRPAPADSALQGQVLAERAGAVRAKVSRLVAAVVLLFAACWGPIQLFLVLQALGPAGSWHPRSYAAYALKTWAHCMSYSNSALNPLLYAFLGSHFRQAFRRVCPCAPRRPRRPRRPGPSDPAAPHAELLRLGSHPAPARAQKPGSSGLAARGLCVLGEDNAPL

For experiment [2], the target named is KiSS-1 receptor (Rattus norvegicus, UniProt Q924U1). The experiment in a line: Agonist activity at rat KISS1R expressed in CHO/dhfr cells assessed as increase in intracellular Ca2+ levels measured for 180 secs by Fluo 3-AM dye based FLIPR assay. Format: functional, cell-based.
Chain of KiSS-1 receptor (Rattus norvegicus, UniProt Q924U1) (Q924U1 whole entry): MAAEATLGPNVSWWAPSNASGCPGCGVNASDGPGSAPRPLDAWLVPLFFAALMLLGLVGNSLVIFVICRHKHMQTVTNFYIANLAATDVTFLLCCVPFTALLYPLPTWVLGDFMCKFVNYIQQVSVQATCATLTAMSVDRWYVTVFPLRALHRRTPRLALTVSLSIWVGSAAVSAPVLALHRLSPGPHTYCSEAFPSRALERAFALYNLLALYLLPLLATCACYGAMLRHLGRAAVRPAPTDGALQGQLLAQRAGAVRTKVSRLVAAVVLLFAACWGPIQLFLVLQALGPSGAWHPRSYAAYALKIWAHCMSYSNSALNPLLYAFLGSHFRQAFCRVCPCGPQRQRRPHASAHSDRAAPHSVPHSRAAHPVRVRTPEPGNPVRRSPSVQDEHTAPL
A further experiment concerns Rattus norvegicus. The experiment in a line: Inhibition of testosterone levels in CD(SD) rat assessed as plasma testosterone level <0.04 ng/ml at 0.03 nmol/hr, sc administered continuously for 6 days through alzet osmotic pump measured after 6 days by radio-immunoassay. It is filed as functional, organism-based.

Active and inactive are the calls of the source. The rule behind the calls is not given here. Where a SMILES comes first, the peptide text is derived from it. [ ]: non-standard residue; d: D form. Phe(4-Cl) = N[C@@H](Cc1ccc(Cl)cc1)C(=O)O; Phe(3-F) = N[C@@H](Cc1cccc(F)c1)C(=O)O; Phe(2-F) = N[C@@H](Cc1ccccc1F)C(=O)O; Arg(Me) = CNC(=N)NCCC[C@H](N)C(=O)O; Pip = O=C(O)[C@@H]1CCCCN1; NMeA = CN[C@@H](C)C(=O)O; Thz = O=C(O)[C@@H]1CSCN1; dNMeA = CN[C@H](C)C(=O)O; Aze = O=C(O)[C@@H]1CCN1; 2Abz = Nc1ccccc1C(=O)O; Aib = CC(C)(N)C(=O)O; azaGly = NNC(=O)O; βAla = NCCC(=O)O; Sar = CNCC(=O)O

The text below walks through data of ChEMBL document CHEMBL3860048 (J Med Chem, 2016).

In the case of `CNC(=N)NCCC[C@H](NC(=O)[C@H](CC(C)C)NC(=O)NNC(=O)[C@H](Cc1ccccc1)NC(=O)[C@@H](NC(=O)[C@H](CC(N)=O)NC(=O)[C@@H]1CCN1C(=O)[C@@H](Cc1ccc(O)cc1)NC(C)=O)[C@@H](C)O)C(=O)N[C@@H](Cc1c[nH]c2ccccc12)C(N)=O` (Ac-[dY][Aze]NTF[azaGly]L[Arg(Me)]W-NH2), the figures for the EC50 at KiSS-1 receptor [1] and at KiSS-1 receptor [2] were 1.9 nM and 16 nM, respectively. Also, in the experiment on Rattus norvegicus, the inhibition result is “Active”.
As to `CNC(=N)NCCC[C@H](NC(=O)[C@H](CC(C)C)NC(=O)NNC(=O)[C@H](Cc1ccccc1)NC(=O)[C@@H](NC(=O)[C@H](CC(N)=O)NC(=O)CCNC(=O)[C@@H](Cc1ccc(O)cc1)NC(C)=O)[C@@H](C)O)C(=O)N[C@@H](Cc1c[nH]c2ccccc12)C(N)=O` (Ac-[dY][βAla]NTF[azaGly]L[Arg(Me)]W-NH2), the figures for the EC50 at KiSS-1 receptor [1] and at KiSS-1 receptor [2] were 3.3 nM and 11 nM, respectively.
For `CNC(=N)NCCC[C@H](NC(=O)[C@H](CC(C)C)NC(=O)NNC(=O)[C@H](Cc1ccccc1)NC(=O)[C@@H](NC(=O)[C@H](CC(N)=O)NC(=O)[C@@H]1CCCCN1C(=O)[C@@H](Cc1ccc(O)cc1)NC(C)=O)[C@@H](C)O)C(=O)N[C@@H](Cc1c[nH]c2ccccc12)C(N)=O` (Ac-[dY][Pip]NTF[azaGly]L[Arg(Me)]W-NH2) the same measures were 2.8 nM and 17 nM.
With `CNC(=N)NCCC[C@H](NC(=O)[C@H](CC(C)C)NC(=O)NNC(=O)[C@H](Cc1ccccc1)NC(=O)[C@@H](NC(=O)[C@H](CC(N)=O)NC(=O)[C@@H](C)N(C)C(=O)[C@@H](Cc1ccc(O)cc1)NC(C)=O)[C@@H](C)O)C(=O)N[C@@H](Cc1c[nH]c2ccccc12)C(N)=O` (Ac-[dY][dNMeA]NTF[azaGly]L[Arg(Me)]W-NH2), the EC50 (usually the concentration needed to bring the measured effect to its halfway point) was 1.8 nM at KiSS-1 receptor [1] and 7.3 nM on KiSS-1 receptor [2].
For `CNC(=N)NCCC[C@H](NC(=O)[C@H](CC(C)C)NC(=O)NNC(=O)[C@H](Cc1ccccc1)NC(=O)[C@@H](NC(=O)[C@H](CC(N)=O)NC(=O)[C@H](C)NC(=O)[C@@H](Cc1ccc(O)cc1)NC(C)=O)[C@@H](C)O)C(=O)N[C@@H](Cc1c[nH]c2ccccc12)C(N)=O` the same measures were 1.2 nM and 6 nM.
For the compound `CNC(=N)NCCC[C@H](NC(=O)[C@H](CC(C)C)NC(=O)NNC(=O)[C@H](Cc1ccccc1)NC(=O)[C@@H](NC(=O)[C@H](CC(N)=O)NC(=O)C1CN(C(=O)[C@@H](Cc2ccc(O)cc2)NC(C)=O)C1)[C@@H](C)O)C(=O)N[C@@H](Cc1c[nH]c2ccccc12)C(N)=O`, the values for the half-maximal effective concentration (EC50) on KiSS-1 receptor [1] and on KiSS-1 receptor [2] were 2.3 nM and 15 nM, respectively.
For the compound `CNC(=N)NCCC[C@H](NC(=O)[C@H](CC(C)C)NC(=O)NNC(=O)[C@H](Cc1ccccc1)NC(=O)[C@@H](NC(=O)[C@H](CC(N)=O)NC(=O)[C@H]1CCCN(C(=O)[C@@H](Cc2ccc(O)cc2)NC(C)=O)C1)[C@@H](C)O)C(=O)N[C@@H](Cc1c[nH]c2ccccc12)C(N)=O`, the EC50 on KiSS-1 receptor [1] is 5.5 nM; on KiSS-1 receptor [2], 45 nM.
For `CNC(=N)NCCC[C@H](NC(=O)[C@H](CC(C)C)NC(=O)NNC(=O)[C@H](Cc1ccccc1)NC(=O)[C@@H](NC(=O)[C@H](CC(N)=O)NC(=O)[C@H](CCC(=O)O)NC(=O)[C@@H](Cc1ccc(O)cc1)NC(C)=O)[C@@H](C)O)C(=O)N[C@@H](Cc1c[nH]c2ccccc12)C(N)=O`, the EC50 was found to be 2.8 nM on KiSS-1 receptor [1] and 11 nM on KiSS-1 receptor [2]. Further, the inhibition result with Rattus norvegicus is “Active”.
Consider `CNC(=N)NCCC[C@H](NC(=O)[C@H](CC(C)C)NC(=O)NNC(=O)[C@H](Cc1cccc(F)c1)NC(=O)[C@@H](NC(=O)[C@H](CC(N)=O)NC(=O)[C@H](Cc1c[nH]c2ccccc12)NC(=O)[C@@H](Cc1ccc(O)cc1)NC(C)=O)[C@@H](C)O)C(=O)N[C@@H](Cc1c[nH]c2ccccc12)C(N)=O` (Ac-[dY]WNT[Phe(3-F)][azaGly]L[Arg(Me)]W-NH2), for which the EC50 at KiSS-1 receptor [1] was found to be 0.073 nM; on KiSS-1 receptor [2] it was 1.2 nM.
Consider `CNC(=N)NCCC[C@H](NC(=O)[C@H](CC(C)C)NC(=O)NNC(=O)[C@H](Cc1ccccc1)NC(=O)[C@@H](NC(=O)[C@H](CC(N)=O)NC(=O)[C@@H](CC(C)C)NC(=O)[C@@H](Cc1ccc(O)cc1)NC(C)=O)[C@@H](C)O)C(=O)N[C@@H](Cc1c[nH]c2ccccc12)C(N)=O`, for which the EC50 amounted to 2 nM at KiSS-1 receptor [1] and 12 nM on KiSS-1 receptor [2]. Also, the inhibition result with Rattus norvegicus is “Active”.
`CNC(=N)NCCC[C@H](NC(=O)[C@H](CC(C)C)NC(=O)NNC(=O)[C@H](Cc1ccccc1)NC(=O)[C@@H](NC(=O)[C@H](CC(N)=O)NC(=O)[C@H](C)N(C)C(=O)[C@@H](Cc1ccc(O)cc1)NC(C)=O)[C@@H](C)O)C(=O)N[C@@H](Cc1c[nH]c2ccccc12)C(N)=O` (Ac-[dY][NMeA]NTF[azaGly]L[Arg(Me)]W-NH2): the values for the EC50 at KiSS-1 receptor [1] and at KiSS-1 receptor [2] were 4.4 nM and 43 nM, respectively.
Regarding `CNC(=N)NCCC[C@H](NC(=O)[C@H](CC(C)C)NC(=O)NNC(=O)[C@H](Cc1ccccc1)NC(=O)[C@@H](NC(=O)[C@H](CC(N)=O)NC(=O)[C@@H](C)NC(=O)[C@@H](Cc1ccc(O)cc1)NC(C)=O)[C@@H](C)O)C(=O)N[C@@H](Cc1c[nH]c2ccccc12)C(N)=O`, the half-maximal effective concentration (EC50) on KiSS-1 receptor [1] was found to be 2.7 nM; on KiSS-1 receptor [2], 16 nM.
For `CNC(=N)NCCC[C@H](NC(=O)[C@H](CC(C)C)NC(=O)NNC(=O)[C@H](Cc1ccccc1)NC(=O)[C@@H](NC(=O)[C@H](CC(N)=O)NC(=O)CN(C)C(=O)[C@@H](Cc1ccc(O)cc1)NC(C)=O)[C@@H](C)O)C(=O)N[C@@H](Cc1c[nH]c2ccccc12)C(N)=O` (Ac-[dY][Sar]NTF[azaGly]L[Arg(Me)]W-NH2) the same measures were 4.9 nM and 20 nM.
For `CNC(=N)NCCC[C@H](NC(=O)[C@H](CC(C)C)NC(=O)NNC(=O)[C@H](Cc1cccc(F)c1)NC(=O)[C@@H](NC(=O)[C@H](CC(N)=O)NC(=O)CNC(=O)[C@@H](Cc1ccc(O)cc1)NC(C)=O)[C@@H](C)O)C(=O)N[C@@H](Cc1c[nH]c2ccccc12)C(N)=O` (Ac-[dY]GNT[Phe(3-F)][azaGly]L[Arg(Me)]W-NH2) the same measures were 1.1 nM and 7.4 nM.
Turning to `CNC(=N)NCCC[C@H](NC(=O)[C@H](CC(C)C)NC(=O)NNC(=O)[C@H](Cc1ccc(Cl)cc1)NC(=O)[C@@H](NC(=O)[C@H](CC(N)=O)NC(=O)[C@@H](Cc1c[nH]c2ccccc12)NC(=O)[C@@H](Cc1ccc(O)cc1)NC(C)=O)[C@@H](C)O)C(=O)N[C@@H](Cc1c[nH]c2ccccc12)C(N)=O` (Ac-[dY][dW]NT[Phe(4-Cl)][azaGly]L[Arg(Me)]W-NH2), the EC50 worked out at 0.56 nM on KiSS-1 receptor [1] and 2.8 nM at KiSS-1 receptor [2].
As for `CNC(=N)NCCC[C@H](NC(=O)[C@H](CC(C)C)NC(=O)NNC(=O)[C@H](Cc1cccc(F)c1)NC(=O)[C@@H](NC(=O)[C@H](CC(N)=O)NC(=O)C(C)(C)NC(=O)[C@@H](Cc1ccc(O)cc1)NC(C)=O)[C@@H](C)O)C(=O)N[C@@H](Cc1c[nH]c2ccccc12)C(N)=O` (Ac-[dY][Aib]NT[Phe(3-F)][azaGly]L[Arg(Me)]W-NH2), the EC50 on KiSS-1 receptor [1] is 1.2 nM; at KiSS-1 receptor [2] it was 7 nM.
For `CNC(=N)NCCC[C@H](NC(=O)[C@H](CC(C)C)NC(=O)NNC(=O)[C@H](Cc1ccccc1F)NC(=O)[C@@H](NC(=O)[C@H](CC(N)=O)NC(=O)[C@@H](Cc1c[nH]c2ccccc12)NC(=O)[C@@H](Cc1ccc(O)cc1)NC(C)=O)[C@@H](C)O)C(=O)N[C@@H](Cc1c[nH]c2ccccc12)C(N)=O` (Ac-[dY][dW]NT[Phe(2-F)][azaGly]L[Arg(Me)]W-NH2) the same measures were 0.65 nM and 1.8 nM.
For `CNC(=N)NCCC[C@H](NC(=O)[C@H](CC(C)C)NC(=O)NNC(=O)[C@H](Cc1ccccc1)NC(=O)[C@@H](NC(=O)[C@H](CC(N)=O)NC(=O)[C@H]1CCCN1C(=O)[C@@H](Cc1ccc(O)cc1)NC(C)=O)[C@@H](C)O)C(=O)N[C@@H](Cc1c[nH]c2ccccc12)C(N)=O` the same measures were 5.8 nM and 110 nM.
Consider `CNC(=N)NCCC[C@H](NC(=O)[C@H](CC(C)C)NC(=O)NNC(=O)[C@H](Cc1ccccc1)NC(=O)[C@@H](NC(=O)[C@H](CC(N)=O)NC(=O)c1ccccc1NC(=O)[C@@H](Cc1ccc(O)cc1)NC(C)=O)[C@@H](C)O)C(=O)N[C@@H](Cc1c[nH]c2ccccc12)C(N)=O` (Ac-[dY][2Abz]NTF[azaGly]L[Arg(Me)]W-NH2), for which the EC50 was 5.2 nM at KiSS-1 receptor [1] and 47 nM at KiSS-1 receptor [2].
Consider `CNC(=N)NCCC[C@H](NC(=O)[C@H](CC(C)C)NC(=O)NNC(=O)[C@H](Cc1cccc(F)c1)NC(=O)[C@@H](NC(=O)[C@H](CC(N)=O)NC(=O)[C@@H](Cc1c[nH]c2ccccc12)NC(=O)[C@@H](Cc1ccc(O)cc1)NC(C)=O)[C@@H](C)O)C(=O)N[C@@H](Cc1c[nH]c2ccccc12)C(N)=O` (Ac-[dY][dW]NT[Phe(3-F)][azaGly]L[Arg(Me)]W-NH2), for which the EC50 at KiSS-1 receptor [1] turned out to be 1.4 nM; on KiSS-1 receptor [2], 4.8 nM.
The like results for `CNC(=N)NCCC[C@H](NC(=O)[C@H](CC(C)C)NC(=O)NNC(=O)[C@H](Cc1ccccc1)NC(=O)[C@@H](NC(=O)[C@H](CC(N)=O)NC(=O)[C@@H]1CSCN1C(=O)[C@@H](Cc1ccc(O)cc1)NC(C)=O)[C@@H](C)O)C(=O)N[C@@H](Cc1c[nH]c2ccccc12)C(N)=O` (Ac-[dY][Thz]NTF[azaGly]L[Arg(Me)]W-NH2) were, in that order, 2.3 nM and 23 nM.
The like results for `CNC(=N)NCCC[C@H](NC(=O)[C@H](CC(C)C)NC(=O)NNC(=O)[C@H](Cc1ccccc1)NC(=O)[C@@H](NC(=O)[C@H](CC(N)=O)NC(=O)[C@@H]1Cc2ccccc2CN1C(=O)[C@@H](Cc1ccc(O)cc1)NC(C)=O)[C@@H](C)O)C(=O)N[C@@H](Cc1c[nH]c2ccccc12)C(N)=O` were, in that order, 0.49 nM and 7 nM.
